Reference: ChEMBL document CHEMBL3352730, “Synthesis and effects on cell viability of flavonols and 3-methyl ether derivatives on human leukemia cells” (Eur J Med Chem, 2014)

test system: not listed separately; assay: Cytotoxicity against human HL60/MX1 cells after 72 hrs by MTT assay; type: functional, cell-based; settings: HL60/MX1, 72 h
Summary of the method: (§1)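 MTT colorimetric assay with 72 h continuous exposure. IC50 was fitted per experiment by non-linear regression. Values are means with SE from at least three independent experiments, each run in triplicate.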

SMILES	IC50 [µM]
O=c1c(O)c(-c2ccccc2Cl)oc2ccccc12	> 30

test system: Raji; assay: Cytotoxicity against human Raji cells after 72 hrs by MTT assay; type: functional, cell-based; settings: not given; summary of the method: as §1

SMILES	IC50 [µM]
O=c1c(O)c(-c2ccccc2Cl)oc2ccccc12	> 30

test system: not listed separately; assay: Cytotoxicity against human HL60 cells after 72 hrs by MTT assay; type: functional, cell-based; settings: HL-60, 72 h; summary of the method: as §1

SMILES	IC50 [µM]
COc1ccc(-c2oc3ccccc3c(=O)c2OC)cc1	39
COc1cc(-c2oc3ccccc3c(=O)c2O)cc(OC)c1OC	138
COc1cc(O)c2c(=O)c(OC)c(-c3ccc(OC)c(OC)c3)oc2c1 [RETUSIN]	28
COc1ccc(-c2oc3ccccc3c(=O)c2OC)c(OC)c1C	96
COc1ccc(-c2oc3ccccc3c(=O)c2O)c(OC)c1C	32
COc1ccccc1-c1oc2ccccc2c(=O)c1OC	98
COc1ccc2c(=O)c(OC)c(-c3ccc(OC)c(C)c3OC)oc2c1	27
COc1ccc(-c2oc3cc(OC)ccc3c(=O)c2O)cc1	148
O=c1c(O)c(-c2ccc(Cl)cc2)oc2ccccc12	102
O=c1c(O)c(-c2ccccc2Cl)oc2ccccc12	10.7
COc1ccc2c(=O)c(OC)c(-c3cc(OC)c(OC)c(OC)c3)oc2c1	21
COc1c(-c2ccc(Cl)cc2)oc2ccccc2c1=O	26
COc1c(-c2ccc(Br)cc2)oc2ccccc2c1=O	21
COc1ccc(-c2oc3cc(OC)ccc3c(=O)c2OC)cc1	122
COc1ccccc1-c1oc2ccccc2c(=O)c1O	30
COc1c(-c2cccc3ccccc23)oc2ccccc2c1=O	16
COc1ccc(-c2oc3ccccc3c(=O)c2OC)c(OC)c1	34
COc1ccc2c(=O)c(O)c(-c3cc(OC)c(OC)c(OC)c3)oc2c1	34
COc1ccc(-c2oc3ccccc3c(=O)c2O)c(OC)c1	53
O=c1c(O)c(-c2ccc(O)c(O)c2)oc2cc(O)cc(O)c12 [QUERCETIN]	47
COc1cc([C@@H]2c3cc4c(cc3[C@@H](O[C@@H]3O[C@@H]5CO[C@@H](C)O[C@H]5[C@H](O)[C@H]3O)[C@H]3COC(=O)[C@H]23)OCO4)cc(OC)c1O [ETOPOSIDE]	0.6

test system: HL-60; assay: Induction of apoptosis in human HL60 cells at 30 uM after 24 hrs by propidium iodide staining based flow cytometry (reference value: 3.8 +/- 0.6%); type: functional; settings: not given

SMILES	Activity [%]
O=c1c(O)c(-c2ccccc2Cl)oc2ccccc12	14.9
